These results are taken from ChEMBL document CHEMBL1123477, “Phenethyl ester derivative analogues of the C-terminal tetrapeptide of gastrin as potent gastrin antagonists” (J Med Chem, 1986).

Molecules are shown by their SMILES. Activity calls are given as the source filed them. The rule behind the calls is not given here. Where a SMILES comes first, the peptide text is derived from it. The star is where a group is joined. Boc = CC(C)(C)OC(=O)*

Experiment [1] relates to Rattus norvegicus. Kind of experiment: Compound was evaluated for the antagonist activity (ED50) against gastrin-induced acid secretion in the anesthetized rat. Format: functional. The gist of the method: (§1)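 Urethane-anaesthetized rats (ip) with the stomach continuously perfused at 30 °C with propionate-succinate solution. Cumulative pH was recorded over time as the index of acid secretion. Compound in alkaline aqueous solution was given as an iv bolus together with (Leu15)-human gastrin I, usually 80 pmol. H+ output, taken from the stimulated minus basal trace, was expressed as % inhibition relative to gastrin alone.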

Experiment [2] is described as follows: Compound was evaluated for the inhibition of [125 I](Nle12)HG-13 binding to isolated gastric mucosa cells. Details: species or system Oryctolagus cuniculus. To be noted: in the assay text read “(Nle11)” for “(Nle12)”. The gist of the method: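 Dispersed rabbit fundic mucosal cells (collagenase/EDTA digestion, mixed population with about 45% parietal cells) were incubated in Hepes-buffered Earle's medium with 0.2% BSA, pH 7.4. Incubation was 30 min at 37 °C with 20 pM mono-iodinated (Nle11)-HG-13 (chloramine T labelling) plus varied peptide concentrations. Nonsaturable binding was defined with 1 × 10^-6 M unlabeled (Nle11)-HG-13.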

Experiment [3] concerns Rattus norvegicus. The experiment can be described thus: Compound was evaluated for the antagonist activity (ED50) against gastrin-induced acid secretion in the anesthetized rat; Inactive. Type of experiment: functional, organism-based. The gist of the method:
as §1

As for `CC(C)C[C@H](NC(=O)[C@H](Cc1c[nH]c2ccccc12)NC(=O)OC(C)(C)C)C(=O)N[C@@H](CC(=O)O)C(=O)OCCc1ccc(F)cc1`, the ED50 in the experiment with Rattus norvegicus [1] worked out at 0.08 mg/kg.

In the experiment with Rattus norvegicus [1], `CC(C)C[C@H](NC(=O)[C@H](Cc1c[nH]c2ccccc12)NC(=O)OC(C)(C)C)C(=O)N[C@@H](CC(=O)O)C(=O)OCCc1ccccc1F` yielded a median effective dose (ED50) of 0.1 mg/kg. Regarding `CC(C)C[C@H](NC(=O)[C@H](Cc1c[nH]c2ccccc12)NC(=O)OC(C)(C)C)C(=O)N[C@@H](CC(=O)O)C(=O)OCCc1ccccc1C(F)(F)F`, it took a dose of 1.5 mg/kg to reach the 50% effect level with Rattus norvegicus [1] (ED50). Same read-out and setting: then `CC(C)C[C@H](NC(=O)[C@H](Cc1c[nH]c2ccccc12)NC(=O)CCNC(=O)OC(C)(C)C)C(=O)N[C@@H](CC(=O)O)C(=O)OCCc1ccc(F)cc1`, with 0.02 mg/kg; and `CC(C)C[C@H](NC(=O)[C@H](Cc1c[nH]c2ccccc12)NC(=O)CCNC(=O)OC(C)(C)C)C(=O)N[C@H](CC(=O)O)C(=O)OCCc1ccccc1`, with 0.08 mg/kg. Regarding `CC(C)C[C@H](NC(=O)[C@H](Cc1c[nH]c2ccccc12)NC(=O)OC(C)(C)C)C(=O)N[C@@H](CC(=O)O)C(=O)OCCc1ccccc1`, the IC50 in experiment [2] amounted to 750 nM. This molecule also yielded an ED50 with Rattus norvegicus [1] of 0.1 mg/kg. For `CC(C)C[C@H](NC(=O)[C@@H](Cc1c[nH]c2ccccc12)NC(=O)CCNC(=O)OC(C)(C)C)C(=O)N[C@H](CC(=O)O)C(=O)OCCc1ccccc1`, in that order: 75 nM and 0.04 mg/kg. For `CC(C)C[C@H](NC(=O)[C@H](Cc1c[nH]c2ccccc12)NC(=O)OC(C)(C)C)C(=O)N[C@@H](CC(=O)O)C(=O)N[C@@H](Cc1ccccc1)C(N)=O` (Boc-WLDF-NH2), in experiment [2], the IC50 was 500 nM.

With `CC(C)C[C@H](NC(=O)OC(C)(C)C)C(=O)N[C@@H](CC(=O)O)C(=O)OCCc1ccccc1`, the ED50 entry in the experiment on Rattus norvegicus [3] was “inactive”. In the experiment with Rattus norvegicus [1], `CC(C)C[C@H](NC[C@H](Cc1c[nH]c2ccccc12)NC(=O)OC(C)(C)C)C(=O)N[C@@H](CC(=O)O)C(=O)OCCc1ccc(F)cc1` yielded an ED50 of 0.1 mg/kg. The same measure, in the same setting: then `CC(C)C[C@H](NC(=O)[C@H](Cc1c[nH]c2ccccc12)NC(=O)OC(C)(C)C)C(=O)N[C@@H](CC(=O)O)C(=O)OCCc1cccc(C(F)(F)F)c1`, with greater than 1 mg/kg. As for `CC(C)C[C@H](NC(=O)[C@@H](Cc1c[nH]c2ccccc12)NC(=O)CCNC(=O)OC(C)(C)C)C(=O)N[C@H](CC(=O)O)C(=O)NC(Cc1ccccc1)C(N)=O` (some centres not stated), the IC50 in experiment [2] came to 50 nM. Take `CC(C)C[C@@H](NC(=O)[C@H](Cc1c[nH]c2ccccc12)NC(=O)OC(C)(C)C)C(=O)N[C@H](CC(=O)OCCc1ccc(F)cc1)C(=O)O`: the ED50 result with Rattus norvegicus [3] was “inactive”. In the experiment on Rattus norvegicus [1], `CC(C)C[C@H](NC(=O)[C@@H](Cc1c[nH]c2ccccc12)NC(=O)OC(C)(C)C)C(=O)N[C@@H](CC(=O)O)C(=O)OCCc1ccccc1` yielded an ED50 of 0.8 mg/kg. Still for that read-out and setting: then `CC(C)C[C@H](NC[C@H](Cc1c[nH]c2ccccc12)NC(=O)OC(C)(C)C)C(=O)N[C@@H](CC(=O)O)C(=O)OCCc1ccccc1`, with 1 mg/kg.

A word on the ED50: it is the dose at which the effect has come halfway, by size or by number of responders. Usually IC50 stands for the concentration at which inhibition is half-maximal.
